Source: PubChem BioAssay (several laboratories)
Shown are actives, neighbours in structure and some others; about 9.4% of the full set was active somewhere.
Mdm2-MdmX inh – human Mdm2/MdmX binding inhibition. SaOS-2 split-luciferase Mdm2/MdmX complementation, luminescence. inhibition, % at 8 µM. hit rate 3% among 330,000. AID 485346;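 active = inhibition of at least 50% at 8 µM in the primary screen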
Target sequence (O15151 whole entry, looked up): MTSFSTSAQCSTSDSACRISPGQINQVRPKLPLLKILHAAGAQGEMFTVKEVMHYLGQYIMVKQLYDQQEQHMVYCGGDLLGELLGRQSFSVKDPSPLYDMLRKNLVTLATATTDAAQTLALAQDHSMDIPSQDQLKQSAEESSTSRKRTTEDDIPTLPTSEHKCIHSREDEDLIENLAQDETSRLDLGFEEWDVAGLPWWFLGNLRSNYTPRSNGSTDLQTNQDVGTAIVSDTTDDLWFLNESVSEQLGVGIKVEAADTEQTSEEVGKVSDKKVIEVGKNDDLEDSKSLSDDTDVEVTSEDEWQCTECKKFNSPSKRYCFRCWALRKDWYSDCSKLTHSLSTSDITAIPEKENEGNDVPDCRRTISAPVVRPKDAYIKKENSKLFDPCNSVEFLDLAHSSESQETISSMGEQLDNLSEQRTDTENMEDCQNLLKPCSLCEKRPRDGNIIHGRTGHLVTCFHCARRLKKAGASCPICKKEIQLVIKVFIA
Target sequence (Q00987 whole entry, looked up): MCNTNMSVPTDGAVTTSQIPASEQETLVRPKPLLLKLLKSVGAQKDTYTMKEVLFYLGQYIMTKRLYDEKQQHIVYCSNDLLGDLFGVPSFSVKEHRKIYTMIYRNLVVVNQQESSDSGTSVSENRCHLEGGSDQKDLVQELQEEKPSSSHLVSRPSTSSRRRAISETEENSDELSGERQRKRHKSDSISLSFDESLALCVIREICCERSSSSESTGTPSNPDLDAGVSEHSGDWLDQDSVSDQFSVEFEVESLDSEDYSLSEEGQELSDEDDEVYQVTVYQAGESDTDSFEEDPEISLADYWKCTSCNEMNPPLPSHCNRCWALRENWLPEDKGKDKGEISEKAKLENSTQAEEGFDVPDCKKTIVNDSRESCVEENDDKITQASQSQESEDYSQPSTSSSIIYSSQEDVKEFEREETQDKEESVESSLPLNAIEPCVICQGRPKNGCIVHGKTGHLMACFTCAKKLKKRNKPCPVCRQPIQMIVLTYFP
Beta cell apopt – blocks beta cell apoptosis | protection from apoptosis, % (concentration not given with the values) | AID 435005 | INS-1E cytokine-induced death, ATP luminescence, 48 h; percent of positive-control rescue, neutral wells zero | hit rate 0.8% among 300,000;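 active = Every replicate reaches about 75%, or at least half do and their mean reaches it too, limit read from the data; inconclusive = At least half of replicates reach the limit but their mean does not; inactive = Under half of replicates reach the limit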;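 note: higher means more ATP so stronger rescue from cytokine killing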
T cruzi repl – T. cruzi replication inhibition. T. cruzi beta-gal in NIH3T3, luminescence, 90 h. inhibition, % (no concentration beside the values). hit rate 1.4% among 300,000. AID 1885;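 active = mean inhibition across valid replicates above about 55%, limit read from the data; inconclusive = mean below that limit but half or more replicates reach it; inactive = mean below it, under half of replicates reach it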;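 note: signal also drops with host cell toxicity which is not excluded here; higher percent means less beta-gal luminescence so fewer parasites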
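compound dosing = single 50 nL compound addition per well in DMSO | material = NIH/3T3 host cells with β-galactosidase reporter T. cruzi | input = 5,000 host fibroblasts per well | timing = ≥90 h infection period, 3 h prior cell attachment | read-out basis = percent inhibition of parasite-derived β-gal signal | detection = GalScreen β-gal luminescence, detergent lysis, 60 min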
L major viab – reduces viability of Leishmania major promastigotes; resazurin fluorescence viability; inhibition, % at 10 µM; hit rate 9% among 200,000; AID 1063; in the data active = inhibition above about 50%;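 note: promastigotes grown with compound for 44 hours at 28 °C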
CSC inhib – cancer stem cell inhibition | inhibition, % at 7.5 µM | hit rate 1.1% among 300,000 | AID 2717 | cancer stem cell-like cells viability, luminescence; in the data active = inhibition above about 75%; inconclusive = no clear call, values can overlap the other calls; tested in HMLE shEcad cells
SKKanGAS inh – blocks kanamycin growth of S. pyogenes SKKanGAS strain; BacTiter-Glo, 6 h; inhibition, % at 7.5 µM; hit rate 1.3% among 300,000; AID 1662;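 active = mean replicate score, as percent of positive control median, at least 50; inconclusive = mean below 50 but one replicate at or above 50; inactive = mean and every replicate below 50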;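 note: strain carries kanamycin resistance gene driven by streptokinase promoter and grows in 40 µg/ml kanamycin; loss of luminescence reflects streptokinase promoter inhibition or plain growth inhibition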
Large screens that a line does not name were inactive.

O=[N+]([O-])c1cccc(-c2ccc(/C=N/Nc3nc(N4CCCCC4)nc(N4CCCCC4)n3)o2)c1	T cruzi repl inconclusive, L major viab 90 (no result: CSC inhib)
O=C(CC(SCCO)c1ccc2c(c1)OCO2)c1ccco1 (stereo not given)	L major viab 56
Cc1ccc(-n2c(C)cc(/C=N/NC(=O)c3ccc(CN4CCOCC4)cc3)c2C)cc1	L major viab 53
O=C(OCC(=O)c1c[nH]c2ccccc12)c1cc2ccccc2cc1O	L major viab 61.8
Cc1ccc(NC(=O)CNC(=O)c2ccc(Oc3ccccc3)cc2)nc1	none (no result: Beta cell apopt, L major viab)
Cc1ccc(F)c([C@H]2[C@@H]3C=CCC[C@@]3(C)C(=O)N2Cc2ccccc2)c1	none (no result: L major viab)
CCOC(=O)C1(Cc2cccc(OC)c2)CCN(Cc2cccc3cnccc23)CC1	L major viab 91.3
COc1ccc(/C=N/N=C2/NC(=O)CC(C(=O)O)S2)cc1 (stereo not given)	L major viab 58
CCOC(=O)C1(Cc2cccc(OC)c2)CCN(Cc2cnc(SC)nc2)CC1	L major viab 82.2
CCN1CCCC1CNC(=O)CSCc1nc(-c2ccccc2C)oc1C (stereo not given)	L major viab 99
C[C@@H]1COC(=O)[C@@H](Cc2ccc(F)cc2)C/C=C\C[C@@H](CC(=O)NCCO)C(=O)N1	none (no result: T cruzi repl, L major viab, SKKanGAS inh)
Cc1ccc(NC(=O)Cn2cnc3sc(C(=O)NCCN(C)C)c(C)c3c2=O)cc1Cl	L major viab 76 (no result: Beta cell apopt, CSC inhib)
CC(C(=O)NC1C(=O)N2C(C(=O)O)=C(CSc3nnnn3C)CSC12)n1cc(Br)cn1 (stereo not given)	SKKanGAS inh 97
CCN(CC)S(=O)(=O)c1ccc(OC)c(NC(=O)c2cc([N+](=O)[O-])ccc2Cl)c1	none
Cc1ccc(C(=O)/C=C/c2cn(CN3CCN(C)CC3)c3ccccc23)cc1	none (no result: CSC inhib)
S=C(c1cn(CCOc2cccc3ccccc23)c2ccccc12)N1CCCC1	Beta cell apopt 105, L major viab 95
O=C(NNC(=S)Nc1ccc(F)cc1)C1[C@H]2CCCC[C@@H]12 (stereo not given in full)	none (no result: L major viab)
O=C(CCN1CCN(C(=O)c2ccccc2)CC1)c1ccc(Br)cc1	none (no result: L major viab)
CC(NC(=O)c1c(O)c2ccccc2[nH]c1=O)c1ccccc1 (stereo not given)	none (no result: L major viab)
CCCCCCCCCCCCN1[C@@H](CC(=O)O)c2cc(F)ccc2S1(=O)=O	none (no result: L major viab)
CCOC(=O)C1(Cc2ccc(Cl)cc2)CCN(Cc2cnc(N)nc2)CC1	L major viab 53.2
CCn1c(=NC(=O)c2ccc(S(=O)(=O)N3CCOCC3)cc2)sc2cccc(OC)c21	Beta cell apopt 88, L major viab 100
Cc1ccc(N2C(=O)c3ccccc3C2Nc2cccnc2)nc1 (stereo not given)	L major viab 69
Cn1c(-c2ccc(Br)cc2)cnc1NCc1cccnc1	L major viab 100
CCCCN(CCCC)C1=Nc2ccccc2N/C1=C(/C#N)C(=O)OCC	SKKanGAS inh 72
FC(F)(F)c1cccc(-n2cc(-c3ccccc3)[nH]c2=S)c1	none (no result: L major viab)
Cc1cc(C(=O)COC(=O)C2=COCCO2)c(C)n1-c1cccc(F)c1	none (no result: L major viab)
CCOC(=O)c1[nH]c(C)c(C(=O)OC)c1C	none (no result: L major viab)
Cc1cccc(C)c1NC(=S)NC(=O)CCc1ccccc1	L major viab 93
COc1ccc(OC)c(NC(=S)N(CCc2c(C)[nH]c3ccccc23)Cc2cccs2)c1	none
Cc1cc(Cl)c(OCCCNCc2ccccc2)c(Br)c1	T cruzi repl 56, L major viab 84
CC(C)(C)c1ccc(S(=O)(=O)Nc2cccc(C3OCCCO3)c2)cc1	L major viab 86
CC1C(=NO)C(C)C(c2ccccc2)NC1c1ccccc1 (stereo not given)	none
CCOC(=O)N1CCN(c2ncnc3c2[nH]c2ccc(F)cc23)CC1	Beta cell apopt 76
Cc1ccc(-c2nn(CCC(=O)O)cc2/C=C\C(=O)c2ccc(Br)cc2)cc1	SKKanGAS inh 73
C=CCN1C(=O)c2ccc(C(=O)N(CC(C)C)c3c(N)n(CCCC)c(=O)[nH]c3=O)cc2C1=O	none (no result: L major viab)
CCOc1ccc(C(=O)Nc2ccc(N3CCN(C)CC3)cc2)cc1[N+](=O)[O-]	none (no result: Beta cell apopt)
COc1cc([N+](=O)[O-])cc(/C=C2/SC(=S)N(Cc3ccccc3)C2=O)c1O	CSC inhib 92.2 (no result: Mdm2-MdmX inh, L major viab)
Cc1cc(C)n(-c2nc(NCCCN(C)C)c3c4c(sc3n2)COC(C)(C)C4)n1	none (no result: L major viab)
COc1cc(-c2nc3ccc4ccccc4c3c3c2CCC3)ccc1O	CSC inhib 78
COc1ccc(NS(=O)(=O)c2ccc3oc(Nc4ccc5c(c4)OCCO5)nc3c2)cc1	L major viab 93
CCOC(=O)c1[nH]c2ccc(C)cc2c1N	none
N#Cc1ccc(-c2ccc(OCC(=O)NCCc3ccccc3)cc2)cc1	none
CCOC(=O)c1ccc(N=c2sc(C(=O)OC)cc(=O)n2Cc2ccc3c(c2)OCO3)cc1	L major viab 100 (no result: CSC inhib)
Cc1cc(NC(=O)c2ccc(S(=O)(=O)N3CCOCC3)cc2)no1	L major viab 54
O=C(Nc1ccccc1)Nc1nc(-c2ccccc2)cs1	none (no result: L major viab)
Cc1ccc(-c2csc(NC(=O)c3ccc(-c4ccccc4)cc3)n2)o1	none
CCC(=O)NC(=S)NNC(=O)COc1ccc(Br)cc1	L major viab 74
O=[N+]([O-])c1ccc(O)c(CSc2nnnn2-c2ccccc2)c1	none (no result: L major viab)
CCOC(=O)C1C(c2ccc([N+](=O)[O-])cc2)C2C(=O)NN=C2CC1(C)O (stereo not given)	none (no result: L major viab)
COc1cccc(NC(=O)CN(C)C(=O)CNC(=O)c2ccc3ccccc3c2)c1	none (no result: L major viab)
O=C(NCC(c1cccnc1)N1CCOCC1)c1ccc2c(c1)OCO2 (stereo not given)	none
Cc1cc(C)nc(SCC(=O)NC2=NN=C(c3ccc(Br)cc3)CS2)n1	Beta cell apopt 113, T cruzi repl 68, SKKanGAS inh 99
Nn1c(SCC(=O)N2CCOCC2)nnc1C1CC1	none
CN1CCc2c(C#N)c(N3CCCCC3)nc(NCc3ccccc3)c2C1	T cruzi repl 56, L major viab 78
COc1ccc(CNCCC(c2ccc(OC)cc2)c2ccccc2OC)cc1 (stereo not given)	none (no result: L major viab)
Cc1ccc(S(=O)(=O)NCCC(=O)Nc2ccc(C)cc2C(=O)c2ccccc2)cc1	none
O=C(N/N=C/c1ccccn1)c1cc(-c2ccccc2Cl)n[nH]1	none
CCN1CCCC1CNC(=O)c1cc2c(C)nc3ccccc3c2o1 (stereo not given)	L major viab 100
CC(=O)c1cccc(CN2CCCC(C(=O)c3ccc4c(c3)OCO4)C2)c1 (stereo not given)	L major viab 100
